According to publication PMC11399684 (Saudi Pharmaceutical Journal : SPJ, 2024):
Blank lines part the entries; values can stand above or below the molecule they belong to.

What was measured:
[1] = Plasma pharmacokinetic study; type: in vivo, male Wistar rats; details: drug delivered by MPG2 (MPG2ER), intraperitoneal
In short: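 Male Wistar rats (200 ± 50 g), fasted, got a single intraperitoneal dose of the dendrimer formulation at 10 mg/kg drug equivalent in 5 % v/v DMSO, with 4 rats per time point. Retro-orbital blood (0.5 ml) was drawn at 0.5–96 h and centrifuged for 10 min at 12000 rpm, 4 °C. Plasma underwent single-step protein precipitation and HPLC at 254 nm. Parameters came from non-compartmental analysis.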

[2] = Tissue distribution study; type: in vivo, male Wistar rats; details: for AUCtol / AUMC / Cl: after MPG2ER 10 mg/kg i.p.; for Cmax / MRT / Tmax / half-life: male, Wistar, rat, ip, 10 mg/kg
In short: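 Male Wistar rats (200 ± 50 g), fasted, were dosed intraperitoneally with the formulation at 10 mg/kg drug equivalent in 5 % v/v DMSO, with 4 rats per time point. At 0.5, 1, 2, 4, 6, 12, 24, 48, 72 and 96 h, rats were killed by cervical dislocation. Excised tissues were homogenised, protein-precipitated in a single step and assayed for drug by HPLC.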

- Duration of sustained release in plasma [1]: up to 96 hrs
- AUCtol ([2]; Brain): 124±1.660 (μg/mL)*hr
- AUMC ([2]; Brain): 3245±73.69 (μg/mL)*hr
- Cl ([2]; Brain): 0.08064±0.001 (μg/kg)/((μg/mL)/hr
- AUCtol ([2]; Heart): 132.1±1.150 (μg/mL)*hr
- AUMC ([2]; Heart): 4027 ±87.53 (μg/mL)*hr
- Cl ([2]; Heart): 0.07601±0.003 (μg/kg)/((μg/mL)/hr
- AUCtol ([2]; Kidney): 121.2±0.164 (μg/mL)*hr
- AUMC ([2]; Kidney): 3190±6.976 (μg/mL)*hr
- Cl ([2]; Kidney): 0.08248±0.001 (μg/kg)/((μg/mL)/hr
- AUCtol ([2]; Liver): 97.88±1.146 (μg/mL)*hr
- AUMC ([2]; Liver): 2959±32.860 (μg/mL)*hr
- Cl ([2]; Liver): 0.1075±0.008 (μg/kg)/((μg/mL)/hr
- AUCtol ([2]; Lymph Node): 96.33±0.190 (μg/mL)*hr
- AUMC ([2]; Lymph Node): 3143±75.49 (μg/mL)*hr
- Cl ([2]; Lymph Node): 0.1038±0.002 (μg/kg)/((μg/mL)/hr
- AUCtol ([2]; Spleen): 88±2.205 (μg/mL)*hr
- AUMC ([2]; Spleen): 2799±81.109 (μg/mL)*hr
- Cl ([2]; Spleen): 0.1156±0.002 (μg/kg)/((μg/mL)/hr
- Cmax ([2]; brain): 6653 ± 35 ng/mL
- MRT ([2]; brain): 26.2 ± 0.284 h
- Tmax ([2]; brain): 6 h
- half-life ([2]; brain): 13.53 ± 0.088 h
- Cmax ([2]; heart): 4674 ± 25 ng/mL
- MRT ([2]; heart): 30.3 ± 1.28 h
- Tmax ([2]; heart): 6 h
- half-life ([2]; heart): 19.3 ± 0.598 h
- Cmax ([2]; kidney): 5342 ± 20 ng/mL
- MRT ([2]; kidney): 27.3 ± 1.02 h
- Tmax ([2]; kidney): 6 h
- half-life ([2]; kidney): 17.52 ± 0.0127 h
- Cmax ([2]; liver): 5980 ± 83 ng/mL
- MRT ([2]; liver): 30.7 ± 0.384 h
- Tmax ([2]; liver): 6 h
- half-life ([2]; liver): 16.9 ± 1.09 h
- Cmax ([2]; lymph node): 3440 ± 48 ng/mL
- MRT ([2]; lymph node): 32.63 ± 0.113 h
- Tmax ([2]; lymph node): 6 h
- half-life ([2]; lymph node): 21 ± 0.054 h
- Cmax ([2]; spleen): 4580 ± 69 ng/mL
- MRT ([2]; spleen): 32.1 ± 1.65 h
- Tmax ([2]; spleen): 6 h
- half-life ([2]; spleen): 21.9 ± 0.25 h
SMILES: O=C1Nc2ccc(Cl)cc2[C@@](C#CC2CC2)(C(F)(F)F)O1 [EFV, efavirenz]

SMILES: CC(C)c1nc(CN(C)C(=O)N[C@H](C(=O)N[C@@H](Cc2ccccc2)C[C@H](O)[C@H](Cc2ccccc2)NC(=O)OCc2cncs2)C(C)C)cs1 [RTV, ritonavir]
- Duration of sustained release in plasma [1]: ≤ 72 h
- AUCtol ([2]; Brain): 9.25±2.074 (μg/mL)*hr
- AUMC ([2]; Brain): 97.42± 68.213 (μg/mL)*hr
- Cl ([2]; Brain): 0.270± 0.008 (μg/kg)/((μg/mL)/hr
- AUCtol ([2]; Heart): 18.34±1.190 (μg/mL)*hr
- AUMC ([2]; Heart): 285.923± 47.303 (μg/mL)*hr
- Cl ([2]; Heart): 0.136± 0.032 (μg/kg)/((μg/mL)/hr
- AUCtol ([2]; Kidney): 29.27±1.620 (μg/mL)*hr
- AUMC ([2]; Kidney): 641.30± 73.625 (μg/mL)*hr
- Cl ([2]; Kidney): 0.087± 0.036 (μg/kg)/((μg/mL)/hr
- AUCtol ([2]; Liver): 14.51±2.024 (μg/mL)*hr
- AUMC ([2]; Liver): 240.78± 26.201 (μg/mL)*hr
- Cl ([2]; Liver): 0.172± 0.012 (μg/kg)/((μg/mL)/hr
- AUCtol ([2]; Lymph Node): 25.07±1.305 (μg/mL)*hr
- AUMC ([2]; Lymph Node): 421.67± 81.067 (μg/mL)*hr
- Cl ([2]; Lymph Node): 0.085± 0.007 (μg/kg)/((μg/mL)/hr
- AUCtol ([2]; Spleen): 25.82±0.934 (μg/mL)*hr
- AUMC ([2]; Spleen): 464.21± 27.094 (μg/mL)*hr
- Cl ([2]; Spleen): 0.091± 0.043 (μg/kg)/((μg/mL)/hr
- Cmax ([2]; brain): 790 ± 32 ng/mL
- MRT ([2]; brain): 10.5 ± 1 h
- Tmax ([2]; brain): 4 h
- half-life ([2]; brain): 6.67 ± 0.792 h
- Cmax ([2]; heart): 2400 ± 15 ng/mL
- MRT ([2]; heart): 15.6 ± 1.93 h
- Tmax ([2]; heart): 4 h
- half-life ([2]; heart): 13.4 ± 0.45 h
- Cmax ([2]; kidney): 2490 ± 55 ng/mL
- MRT ([2]; kidney): 21.9 ± 0.761 h
- Tmax ([2]; kidney): 4 h
- half-life ([2]; kidney): 14.7 ± 0.652 h
- Cmax ([2]; liver): 2890 ± 21 ng/mL
- MRT ([2]; liver): 16.6 ± 0.272 h
- Tmax ([2]; liver): 4 h
- half-life ([2]; liver): 10.9 ± 0.325 h
- Cmax ([2]; lymph node): 2030 ± 42 ng/mL
- MRT ([2]; lymph node): 16.3 ± 0.937 h
- Tmax ([2]; lymph node): 4 h
- half-life ([2]; lymph node): 12.9 ± 1.09 h
- Cmax ([2]; spleen): 2130 ± 24 ng/mL
- MRT ([2]; spleen): 18 ± 1 h
- Tmax ([2]; spleen): 4 h
- half-life ([2]; spleen): 13 ± 1.02 h
